Assay results gathered from unrelated publications.
Each line is one published result; the experiments were not run side by side.
Observed: cell growth or viability

| SMILES | cell line | technique | tested at | time | measurement | result |
| --- | --- | --- | --- | --- | --- | --- |
| CC(C)(C)c1cnc(CSc2cnc(NC(=O)C3CCN(CCCCCSc4cccc5c4CN(C4CCC(=O)NC4=O)C5=O)CC3)s2)o1 (stereo not drawn) | HH | CCK-8 | 0.2 µM | – | viability | 0% |
| S=C(Nc1ccccc1)Nc1ccc(Oc2nnc(-c3ccc(Cl)cc3)c3ccccc23)cc1 | HepG2 | MTT | 10 µM | – | cell death | 97.2% |
| CC(C)(C)c1cnc(CSc2cnc(NC(=O)C3CCN(C(=O)CCCSc4cccc5c4C(=O)N(C4CCC(=O)NC4=O)C5=O)CC3)s2)o1 (stereo not drawn) | HH | CCK-8 | 1 nM | – | viability | 98.1% |
| CNc1ncc2c(/C=C/C(=O)N3CCC(OC)CC3)nn(Cc3ccc(C(F)(F)F)cc3)c2n1 | OE33 | resazurin | – | 5 days | EC50 | 1.32 µM |
| O=C(Nc1ccc(Oc2nnc(-c3ccc(Cl)cc3)c3ccccc23)cc1)c1ccccc1 | HepG2 | MTT | 0.312 µM | – | cell death | 67.5% |
| CC(C)(C)c1cnc(CSc2cnc(NC(=O)C3CCN(C(=O)COCCOCCSc4cccc5c4C(=O)N(C4CCC(=O)NC4=O)C5=O)CC3)s2)o1 (stereo not drawn) | HH | CCK-8 | 50 nM | – | viability | 97.9% |
| CNc1ncc2c(/C=C/C(=O)O)nn(CC3CCCC3)c2n1 | OE33 | resazurin | – | 5 days | EC50 | > 30 µM |
| O=C(Nc1ccccc1)Nc1ccc(Oc2nnc(-c3ccc(Cl)cc3)c3ccccc23)cc1 | HepG2 | MTT | 0.625 µM | 24 h | viability | 5.31% |
| Nc1ncnc2c1c(/C=C/C(=O)N1CCCCC1)nn2CC1CCCC1 | OE33 | resazurin | – | 5 days | EC50 | > 30 µM |
| C=CC(=O)NC1CCN(c2ncc3ncnc(Nc4ccc(Oc5ccc6c(c5)ncn6C)c(C)c4)c3n2)CC1 | NCI-H292 | – | – | – | EC50 | 0.0826 µM |
| CNc1ncc2c(/C=C/C(=O)N3CCC(OC)CC3)nn(CCC(C)C)c2n1 | OE33 | resazurin | – | 5 days | EC50 | 19.7 µM |
| CC(C)(C)c1cnc(CSc2cnc(NC(=O)C3CCN(CCCCCCCCSc4cccc5c4CN(C4CCC(=O)NC4=O)C5=O)CC3)s2)o1 (stereo not drawn) | HH | CCK-8 | 10 nM | – | viability | 99.7% |
